The compounds below were run on T1, A0A140T8K0. Conditions: stereoisomer not certain.
T1 sequence (whole entry): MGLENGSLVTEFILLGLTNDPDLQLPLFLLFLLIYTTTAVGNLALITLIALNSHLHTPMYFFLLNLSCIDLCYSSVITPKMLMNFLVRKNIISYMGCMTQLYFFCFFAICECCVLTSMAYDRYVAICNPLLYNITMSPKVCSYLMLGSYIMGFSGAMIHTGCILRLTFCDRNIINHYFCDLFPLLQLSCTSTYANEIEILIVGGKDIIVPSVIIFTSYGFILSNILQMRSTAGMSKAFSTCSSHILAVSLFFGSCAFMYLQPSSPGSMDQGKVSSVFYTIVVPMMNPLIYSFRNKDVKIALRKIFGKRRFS
Method in brief: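 Assay methods differ from source to source, frequently being transient luciferase assays in mammalian cell lines. For each receptor–molecule pair, the label responsive (active) applies when the original authors judged the measured signal statistically different from baseline, and non-responsive (inactive) applies otherwise.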

SMILES	odorant receptor agonist call
CC1(C)CC(=O)CC(=O)C1	inactive
CC(=O)OCCc1ccccc1	inactive
CSSCc1ccco1	inactive
COc1ccccc1	inactive
CCC(C)O (centres undefined)	inactive
Cc1ccccc1OC(=O)C(C)C	inactive
O=C([O-])CCCCCCCC(=O)[O-].[H+].[H+]	inactive
OCCCCCCCCCO	inactive
C1CCOC1	inactive
C=C(C)C1CCC(C)C(O)C1 (centres undefined)	inactive
CCCCCCCCCCCO	inactive
Cc1occc1SSc1ccoc1C	inactive
CCCO	inactive
O=C(OCc1ccccc1)c1ccccc1O	inactive
CCCC=O	inactive
CCCC(C)C(=O)OCC (centres undefined)	inactive
CCCCCCCCOC=O	active
CC(=O)C1(C)CC2=C(CCCC2(C)C)CC1C (centres undefined)	inactive
CCSSCC	inactive
CSSSC	inactive

SMILES	odorant receptor agonist call
Cc1ccc(C(C)C)c(O)c1	inactive
COc1nccnc1C	inactive
CC(CC=O)CCCC(C)(C)O (centres undefined)	inactive
CC(=O)OCc1ccc2c(c1)OCO2	inactive
CCCCCCCCCC=CC=O	inactive
CC(C)CS	inactive
C=C1C2CCC(C2)C1(C)C (centres undefined)	inactive
CCc1ccc(O)cc1	inactive
CCC=CCCC=CC=O	inactive
CC(C)CCN	inactive
CC=Cc1ccc(OC)cc1	inactive
Cc1ccc(C(C)C)cc1	inactive
C=C(C)C1CCC2(C)OC2C1 (centres undefined)	inactive
C=C(CC)CCCC(C)(C)O	inactive
CNc1ccccc1C(=O)OC	inactive
O=C(O)C1CCC1	inactive
Cc1ccc2c(c1)OCC(=O)CO2	inactive
CCCCCCCOC(=O)C(C)C	inactive
OCC=Cc1ccccc1	inactive

Source: the M2OR odorant receptor database
